From ChEMBL document CHEMBL1134668, “Hydrazinonaphthalene and azonaphthalene thrombopoietin mimics are nonpeptidyl promoters of megakaryocytopoiesis” (J Med Chem, 2001)

Tests used:
Thrombopoietin receptor = target: T1, Thrombopoietin receptor (Homo sapiens, UniProt P40238); experiment: Effective concentration for thrombopoietin luciferase activity was determined in BAF-3 cells; assay type: cell-based, BaF3
T1 sequence (P40238 whole entry): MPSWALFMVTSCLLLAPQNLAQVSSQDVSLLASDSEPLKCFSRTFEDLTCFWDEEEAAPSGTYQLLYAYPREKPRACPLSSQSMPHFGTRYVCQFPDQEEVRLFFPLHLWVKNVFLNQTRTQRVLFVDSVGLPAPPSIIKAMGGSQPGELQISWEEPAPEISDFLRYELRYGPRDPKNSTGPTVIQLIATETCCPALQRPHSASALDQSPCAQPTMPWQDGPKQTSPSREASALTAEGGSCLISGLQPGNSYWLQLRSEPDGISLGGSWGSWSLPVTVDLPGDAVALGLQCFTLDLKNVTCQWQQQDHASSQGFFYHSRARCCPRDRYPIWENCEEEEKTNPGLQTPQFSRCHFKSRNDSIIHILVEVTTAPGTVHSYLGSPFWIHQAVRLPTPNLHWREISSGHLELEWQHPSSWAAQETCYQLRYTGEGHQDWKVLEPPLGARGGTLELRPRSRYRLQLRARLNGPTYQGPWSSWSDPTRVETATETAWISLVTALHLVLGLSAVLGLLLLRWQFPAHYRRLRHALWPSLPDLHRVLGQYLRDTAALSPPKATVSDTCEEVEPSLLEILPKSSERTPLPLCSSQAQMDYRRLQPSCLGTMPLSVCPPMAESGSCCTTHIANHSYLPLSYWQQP

[1] = target: T2, Thrombopoietin receptor (Homo sapiens) (UniProt P40238); experiment: Thrombopoietin luciferase activity in BAF-3 cells; assay type: cell-based; details: BaF3
T2 sequence (whole entry): T1 sequence (P40238 whole entry)

[2] = Compound tested for UT7/TPO cell proliferation activity (%TPO) using proliferation assay.; assay type: functional, Homo sapiens
Method in brief: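 UT7/TPO cells kept in IMDM/10% FBS/glutamine plus rhTPO, starved overnight without TPO. Cells (0.2 × 10^6/mL) in starving medium incubated with compounds (0.32% DMSO final) or rhTPO, 37 °C, 5% CO2, 72 h. Pellet DNA content read by BrdU kit. Mean value over control as % of maximal-TPO response, duplicates, plotted vs concentration for EC50.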

[3] = Compound tested for CD34+ cell differentiation activity (%TPO) using CD34+ differentiation assay; assay type: functional, Homo sapiens
Method in brief: (§1)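 Human bone marrow CD34+ cells from light density marrow cells (2 × 10^6 cells/mL) in IMDM with 20% v/v FCS and rhSCF 100 ng/mL, cultured with sample or TPO (maximal 100 ng/mL) for 10 days at 5% CO2 and 4% O2. Stained with FITC-anti-CD41 and FITC-anti-IgG1 isotype control, formaldehyde-fixed, flow cytometry; %CD41 = CD41 positive minus isotype positive.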

[4] = Effective concentration (EC50) required to inhibit CD34 cell differentiation; assay type: functional; details: Homo sapiens; method in brief: as §1

EC50 (Thrombopoietin receptor) [nM]	Efficacy [1] [%]	Structure (SMILES)	also measured
2000	26	Cc1[nH]n(-c2ccccc2)c(=O)c1/N=N/c1c(O)cc(S(=O)(=O)O)c2ccccc12	–
5000	16	O=S(=O)(O)c1cc(O)c(/N=N/c2c(O)cc(O)c3ccccc23)c2ccccc12	–
10000	48	O=C(O)c1cc2ccccc2c(/N=N/c2c(O)cc(S(=O)(=O)O)c3ccccc23)c1O	–
3000	18	Cc1[nH]n(-c2ccc(S(C)(=O)=O)cc2)c(=O)c1/N=N/c1c(O)cc(S(=O)(=O)O)c2ccccc12	–
500	39	Cc1[nH]n(-c2ccc(F)cc2)c(=O)c1/N=N/c1c(O)cc(S(=O)(=O)O)c2ccccc12	–
–	< 5	Oc1ccc2ccccc2c1/N=N/c1c(O)ccc2ccccc12	–
–	< 5	Cc1[nH]n(-c2ccc(S(=O)(=O)O)cc2)c(=O)c1/N=N/c1c(O)cc(S(=O)(=O)O)c2ccccc12	–
70	71	Cc1[nH]n(-c2cccc(C(C)(C)C)c2)c(=O)c1/N=N/c1c(O)cc(S(=O)(=O)O)c2ccccc12	–
700	34	Cc1cccc(-n2[nH]c(C)c(/N=N/c3c(O)cc(S(=O)(=O)O)c4ccccc34)c2=O)c1	–
> 30000	6	Cc1[nH]n(-c2ccccc2Cl)c(=O)c1/N=N/c1c(O)cc(S(=O)(=O)O)c2ccccc12	–
–	< 5	O=[N+]([O-])c1cc(O)c(/N=N/c2c(O)ccc3ccccc23)c2ccccc12	–
–	< 5	O=S(=O)(O)c1cc(O)c(/N=N/c2ccc(O)c3ccc(O)cc23)c2ccccc12	–
–	< 5	O=S(=O)(O)c1cc(O)c(NCc2c(O)ccc3ccccc23)c2ccccc12	–
2000	56	CCOC(=O)c1[nH]n(-c2ccc(C(C)(C)C)cc2)c(=O)c1/N=N/c1c(O)cc(S(=O)(=O)O)c2ccccc12	–
2000	53	Cc1ccc(-n2[nH]c(C)c(/N=N/c3c(O)cc(S(=O)(=O)O)c4ccccc34)c2=O)cc1	Efficacy [2]: 90%
5000	21	Cc1[nH]n(-c2ccccc2)c(=O)c1/N=N/c1c(O)cc(C(=O)O)c2ccccc12	–
1000	24	Cc1ccc(-n2[nH]c(C)c(/N=N/c3c(O)cc(C(=O)O)c4ccccc34)c2=O)cc1C	–
3000	19	COc1cc(O)c2ccccc2c1/N=N/c1c(O)cc(S(=O)(=O)O)c2ccccc12	–
–	< 5	Cc1[nH]n(C)c(=O)c1/N=N/c1c(O)cc(S(=O)(=O)O)c2ccccc12	–
> 30000	32	Cc1[nH]n(Cc2ccccc2)c(=O)c1/N=N/c1c(O)cc(S(=O)(=O)O)c2ccccc12	–

EC50 (Thrombopoietin receptor) [nM]	Efficacy [1] [%]	Structure (SMILES)	also measured
300	81	Cc1[nH]n(-c2ccc(I)cc2)c(=O)c1/N=N/c1c(O)cc(S(=O)(=O)O)c2ccccc12	Efficacy [3]: 60%; Efficacy [2]: 100%
300	28	Cc1[nH]n(-c2cccc([N+](=O)[O-])c2)c(=O)c1/N=N/c1c(O)cc(S(=O)(=O)O)c2ccccc12	–
200	61	O=S(=O)(O)c1cc(O)c(/N=N/c2c(O)c3ccccc3c3ccccc23)c2ccccc12	–
2000	16	O=S(=O)(O)c1cc(O)c(/N=N/c2c(O)ccc3cc(O)ccc23)c2ccccc12	–
70	87	O=S(=O)(O)c1cc(O)c(/N=N/c2ccc3ccccc3c2O)c2ccccc12	–
10000	30	Cc1ccccc1-n1[nH]c(C)c(/N=N/c2c(O)cc(S(=O)(=O)O)c3ccccc23)c1=O	–
2000	47	Cc1ccc(-n2[nH]c(C)c(/N=N/c3c(O)cc(C(=O)O)c4ccccc34)c2=O)cc1	–
3000	28	Cc1ccc(O)c(/N=N/c2c(O)cc(S(=O)(=O)O)c3ccccc23)c1	–
5000	87	CC(C)(C)c1ccc(-n2[nH]c(N)c(/N=N/c3c(O)cc(S(=O)(=O)O)c4ccccc34)c2=O)cc1	–
–	< 5	O=S(=O)(O)c1ccc(/N=N/c2c(O)ccc3ccccc23)c2ccccc12	–
–	< 5	Cc1[nH]n(-c2ccc(O)cc2)c(=O)c1/N=N/c1c(O)cc(S(=O)(=O)O)c2ccccc12	–
300	85	COc1ccc2ccc(O)c(/N=N/c3c(O)cc(S(=O)(=O)O)c4ccccc34)c2c1	–
–	< 5	O=C(Nc1c(O)cc(S(=O)(=O)O)c2ccccc12)c1c(O)ccc2ccccc12	–
100	39	Cc1[nH]n(-c2ccc(C(F)(F)F)cc2)c(=O)c1/N=N/c1c(O)cc(S(=O)(=O)O)c2ccccc12	Efficacy [2]: 100%
600	80	CCOc1nn(-c2ccc(C)c(C)c2)c(O)c1/N=N/c1c(O)cc(S(=O)(=O)O)c2ccccc12	–
–	< 5	Cc1[nH]n(-c2cc(Cl)c(S(=O)(=O)O)cc2Cl)c(=O)c1/N=N/c1c(O)cc(S(=O)(=O)O)c2ccccc12	–
8000	19	Cc1[nH]n(-c2ccccc2[N+](=O)[O-])c(=O)c1/N=N/c1c(O)cc(S(=O)(=O)O)c2ccccc12	–
20	86	Cc1[nH]n(-c2ccc(C(C)(C)C)cc2)c(=O)c1/N=N/c1c(O)cc(S(=O)(=O)O)c2ccccc12	TPO [3]: 100%; EC50 [4]: 30 nM; TPO [2]: 100%
2000	26	O=S(=O)(O)c1cc(O)c(/N=N/c2c(O)c(O)cc3ccccc23)c2ccccc12	–
70	100	Cc1[nH]n(-c2ccc(C(C)C)cc2)c(=O)c1/N=N/c1c(O)cc(S(=O)(=O)O)c2ccccc12	–

EC50 (Thrombopoietin receptor) [nM]	Efficacy [1] [%]	Structure (SMILES)	also measured
–	< 5	O=S(=O)(O)c1cc(O)c(/N=C/c2c(O)ccc3ccccc23)c2ccccc12	–
900	92	Cc1ccc(-n2[nH]c(-c3ccccc3)c(/N=N/c3c(O)cc(S(=O)(=O)O)c4ccccc34)c2=O)cc1C	–
–	< 5	CC(C)(C)c1ccc(-n2[nH]c(C(=O)O)c(/N=N/c3c(O)cc(S(=O)(=O)O)c4ccccc34)c2=O)cc1	–
400	63	Cc1[nH]n(-c2ccc([N+](=O)[O-])cc2)c(=O)c1/N=N/c1c(O)cc(S(=O)(=O)O)c2ccccc12	–
–	< 5	Cc1[nH]n(-c2ccc(C(=O)O)cc2)c(=O)c1/N=N/c1c(O)cc(S(=O)(=O)O)c2ccccc12	–
200	32	CC(C)(C)OC(=O)c1[nH]n(-c2ccc(C(C)(C)C)cc2)c(=O)c1/N=N/c1c(O)cc(S(=O)(=O)O)c2ccccc12	–
7000	24	Cc1[nH]n(-c2ccccn2)c(=O)c1/N=N/c1c(O)cc(S(=O)(=O)O)c2ccccc12	–
–	< 5	Cc1[nH]n(CCO)c(=O)c1/N=N/c1c(O)cc(S(=O)(=O)O)c2ccccc12	–
–	< 5	Cc1n[nH]c(O)c1/N=N/c1c(O)cc(S(=O)(=O)O)c2ccccc12	–
–	< 5	O=C(O)c1cccc2c(/N=N/c3c(O)cc(S(=O)(=O)O)c4ccccc34)c(O)ccc12	–
300	72	Cc1ccc(-n2[nH]c(C(C)(C)C)c(/N=N/c3c(O)cc(S(=O)(=O)O)c4ccccc34)c2=O)cc1C	–
2000	31	O=S(=O)(O)c1cc(O)c(/N=N/c2c(O)ccc3ccc(O)cc23)c2ccccc12	–
–	< 5	Cc1[nH]n(-c2cc(S(=O)(=O)O)ccc2Cl)c(=O)c1/N=N/c1c(O)cc(S(=O)(=O)O)c2ccccc12	–
2000	47	Cc1[nH]n(-c2ccc(Cl)cc2)c(=O)c1/N=N/c1c(O)cc(S(=O)(=O)O)c2ccccc12	Efficacy [2]: 75%
10000	25	CCNS(=O)(=O)c1cccc(-n2[nH]c(C)c(/N=N/c3c(O)cc(S(=O)(=O)O)c4ccccc34)c2=O)c1	–
200	67	Cc1[nH]n(-c2ccc(Cl)c(Cl)c2)c(=O)c1/N=N/c1c(O)cc(S(=O)(=O)O)c2ccccc12	Efficacy [2]: 70%
–	< 5	Cc1[nH]n(C(C)(C)C)c(=O)c1/N=N/c1c(O)cc(S(=O)(=O)O)c2ccccc12	–
200	34	Cc1[nH]n(-c2ccc(OCc3ccccc3)cc2)c(=O)c1/N=N/c1c(O)cc(S(=O)(=O)O)c2ccccc12	–
40	62	Cc1[nH]n(-c2cccc(C(F)(F)F)c2)c(=O)c1/N=N/c1c(O)cc(S(=O)(=O)O)c2ccccc12	Efficacy [3]: 95%; EC50 [4]: 100 nM
100	95	Cc1ccc(-n2[nH]cc(/N=N/c3c(O)cc(S(=O)(=O)O)c4ccccc34)c2=O)cc1C	–
